Laboratory results published in ChEMBL document CHEMBL1764995, “Design, synthesis, and evaluation of novel 3,6-diaryl-4-aminoalkoxyquinolines as selective agonists of somatostatin receptor subtype 2” (J Med Chem, 2011).

Assays:
[1] = molecular target: T1, Somatostatin receptor type 2 (Homo sapiens, UniProt P30874); assay: Agonist activity at human SST2 expressed in CHO cells assessed as inhibition of forskolin-stimulated cAMP release after 40 mins by luminescence assay; assay type: functional, cell-based
T1 sequence (P30874 whole entry): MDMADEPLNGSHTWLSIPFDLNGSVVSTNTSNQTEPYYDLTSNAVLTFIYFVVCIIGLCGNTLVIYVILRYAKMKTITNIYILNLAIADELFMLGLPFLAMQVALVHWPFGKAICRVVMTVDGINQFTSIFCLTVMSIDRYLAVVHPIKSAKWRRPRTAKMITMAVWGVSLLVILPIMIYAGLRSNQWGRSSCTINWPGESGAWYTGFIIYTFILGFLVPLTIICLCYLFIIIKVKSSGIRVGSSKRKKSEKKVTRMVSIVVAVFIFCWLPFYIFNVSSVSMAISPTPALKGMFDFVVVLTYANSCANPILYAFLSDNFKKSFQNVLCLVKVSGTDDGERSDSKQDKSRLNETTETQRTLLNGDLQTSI

[2] = molecular target: T1, Somatostatin receptor type 2; assay: Displacement of I125-somatostatin-14 from human SST2 expressed in CHO cells after 3 hrs by scintillation counting; assay type: cell-based
[3] = Plasma clearance in dog at 2 mg/kg, iv and 10 mg/kg, po; assay type: ADME, organism-based, Canis lupus familiaris
[4] = Half life in dog at 2 mg/kg, iv and 10 mg/kg, po; assay type: ADME, organism-based, Canis lupus familiaris; details: in vivo
[5] = Volume of distribution at steady state in dog at 2 mg/kg, iv and 10 mg/kg, po; assay type: ADME, organism-based, Canis lupus familiaris; details: in vivo, read-out: Vdss
[6] = organism: Homo sapiens; assay: Selectivity for human SST2 over human SST1
Summary of the method: (§1)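 Human sst1, sst2, sst3, sst4 or sst5 stably expressed in CHO cells; membrane displacement of 0.1 nM 125I-somatostatin-14 by compound 0-10000 nM, 30 min tracer preincubation then 3 h at room temperature, filtration and scintillation counting; selectivity taken from the binding values across subtypes.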

[7] = organism: Homo sapiens; assay: Selectivity for human SST2 over human SST3; summary of the method: as §1
[8] = organism: Homo sapiens; assay: Selectivity for human SST2 over human SST5; summary of the method: as §1
[9] = molecular target: T2, Gonadotropin-releasing hormone receptor (Homo sapiens, UniProt P30968); assay: Antagonist activity at GnRH receptor by GnRH; assay type: functional
T2 sequence (P30968 whole entry): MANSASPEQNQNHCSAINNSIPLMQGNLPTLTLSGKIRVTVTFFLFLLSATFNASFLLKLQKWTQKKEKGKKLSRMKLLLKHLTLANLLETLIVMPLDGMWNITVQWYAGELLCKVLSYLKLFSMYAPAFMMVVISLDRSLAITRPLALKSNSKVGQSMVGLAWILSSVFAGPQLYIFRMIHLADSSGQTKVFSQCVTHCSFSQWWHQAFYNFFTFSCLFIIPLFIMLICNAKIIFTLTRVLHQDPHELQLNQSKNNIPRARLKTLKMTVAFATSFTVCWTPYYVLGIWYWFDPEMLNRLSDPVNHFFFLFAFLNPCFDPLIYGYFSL

[10] = Plasma clearance in rat at 2 mg/kg, iv and 5 mg/kg, po; assay type: ADME, organism-based
[11] = Half life in rat at 2 mg/kg, iv and 5 mg/kg, po; assay type: ADME, organism-based; details: in vivo
[12] = Volume of distribution at steady state in rat at 2 mg/kg, iv and 5 mg/kg, po; assay type: ADME, organism-based; details: in vivo, read-out: Vdss
[13] = Oral bioavailability in rat at 2 mg/kg, iv and 5 mg/kg, po; assay type: ADME, organism-based; details: in vivo
[14] = Plasma clearance in dog at 0.125 mg/kg, iv; assay type: ADME, organism-based, Canis lupus familiaris; set-up: dose 0.125 mg/kg, route intravenous
Summary of the method: (§2)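 Dog PK after 0.125 mg/kg iv; plasma clearance (mL/min/kg), half-life (h) and steady-state volume of distribution (L/kg).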

[15] = Half life in dog at 0.125 mg/kg, iv; assay type: ADME, organism-based, Canis lupus familiaris; set-up: dose 0.125 mg/kg, route intravenous; details: in vivo; summary of the method: as §2
[16] = Volume of distribution at steady state in dog at 0.125 mg/kg, iv; assay type: ADME, organism-based, Canis lupus familiaris; set-up: dose 0.125 mg/kg, route intravenous; details: in vivo, read-out: Vdss; summary of the method: as §2
[17] = tested on: Rattus norvegicus; assay: Antiangiogenic activity against laser-induced choroidal neovascularization rat model assessed as reduction in neovascular lesion area at 5 ug, intraocular administered once every 4 days; assay type: functional; set-up: scale not given: the % may be the effect or the level left
Summary of the method: (§3)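 Laser-induced choroidal neovascularization in male Brown Norway rats (175-225 g). After lasering and topical 0.5% proparacaine, 5 μL vehicle (5% ethanol in PBS) or compound injected intravitreally 3 mm posterior to iris on days 0, 4 and 8; neovascular lesion area measured.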

[18] = tested on: Rattus norvegicus; assay: Antiangiogenic activity against laser-induced choroidal neovascularization rat model assessed as reduction in neovascular lesion area at 15 ug, intraocular administered once every 4 days; assay type: functional; set-up: scale not given: the % may be the effect or the level left; summary of the method: as §3
[19] = tested on: Rattus norvegicus; assay: Antiangiogenic activity against laser-induced choroidal neovascularization rat model assessed as reduction in neovascular lesion area, intraocular administered once every 4 days; assay type: functional, organism-based; details: Eye; summary of the method: as §3
[20] = tested on: Rattus norvegicus; assay: Inhibition of secretagogue-induced growth hormone release in iv dosed Wistar rat plasma after 50 mins before secretagogue challenge measured after every 5 to 15 mins; assay type: functional, organism-based
Summary of the method: (§4)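 Female Wistar rats (200-250 g) with jugular and carotid cannulas, pentobarbital-anesthetized (50 mg/kg ip); vehicle or compound given iv via jugular cannula, GH secretagogue (10 μg/kg iv) 50 min later.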

[21] = tested on: Rattus norvegicus; assay: Inhibition of secretagogue-induced growth hormone release in Wistar rat assessed as reduction in plasma growth hormone area under the curve at 0.2 mg/kg, iv treated 50 mins before secretagogue challenge measured after every 5 to 15 mins; assay type: functional; set-up: scale not given: the % may be the effect or the level left; summary of the method: as §4
[22] = tested on: Rattus norvegicus; assay: Inhibition of secretagogue-induced growth hormone release in Wistar rat assessed as reduction in plasma growth hormone area under the curve at 2 mg/kg, iv treated 50 mins before secretagogue challenge measured after every 5 to 15 mins; assay type: functional; set-up: scale not given: the % may be the effect or the level left; summary of the method: as §4
[23] = Aqueous solubility of the compound; assay type: physicochemical; details: buffer
[24] = Plasma clearance in rat at 2 mg/kg, iv and 10 mg/kg, po; assay type: ADME, organism-based
[25] = Half life in rat at 2 mg/kg, iv and 10 mg/kg, po; assay type: ADME, organism-based; details: in vivo
[26] = Volume of distribution at steady state in rat at 2 mg/kg, iv and 10 mg/kg, po; assay type: ADME, organism-based; details: in vivo, read-out: Vdss
[27] = Oral bioavailability in rat at 2 mg/kg, iv and 10 mg/kg, po iv; assay type: ADME, organism-based; details: in vivo

IC50 [1] [nM]	Ki [2] [nM]	Structure (SMILES)	further results
11	0.13	Cc1cc(C)cc(-c2cnc3cc(Cl)c(-c4ccc(Cl)nc4)cc3c2OCC[C@H]2CCCCN2)c1	–
0.29	0.27	Cc1cc(C)cc(-c2cnc3cc(Cl)c(-c4ccc(=O)[nH]c4)cc3c2OCC[C@H]2CCCCN2)c1	clearance [3]: 5 mL/min/kg; half-life [4]: 0.55 h; Vd [5]: 0.094 L/kg; fold change (FC) [6]: > 1000; fold change (FC) [7]: > 1000; fold change (FC) [8]: > 1000
–	20	Cc1cc(C)cc(-c2cnc3cc(Cl)c(C(=O)Nc4ccncn4)cc3c2OCC[C@H]2CCCCN2)c1	IC50 [9]: 2440 nM
–	1.5	Cc1cc(C)cc(-c2c(OCC[C@H]3CCCCN3)c3cc(-c4ccc(F)cc4)c(Cl)cc3[nH]c2=O)c1	–
4.8	0.025	Cc1cc(C)cc(-c2cnc3cc(Cl)c(-c4cccc(O)c4)cc3c2OCCCN)c1	clearance [10]: 52 mL/min/kg; half-life [11]: 2.9 h; Vd [12]: 9.4 L/kg; bioavailability [13]: 17%; clearance [14]: 7.1 mL/min/kg; half-life [15]: 11 h; Vd [16]: 5.7 L/kg; Activity [17]: 35%; Activity [18]: 53%; Activity [19]: Dose-dependent effect; inhibition [20]: Dose-dependent effect; Activity [21]: 38%; Activity [22]: 91%; solubility [23]: Insoluble
50	0.65	COc1ccc(-c2cc3c(OCC[C@H]4CCCCN4)c(-c4cc(C)cc(C)c4)cnc3cc2Cl)cn1	–
–	1400	Cc1cc(C)cc(-c2c(OCCC3CCCCN3)c3cc(-c4ccncn4)c(Cl)cc3[nH]c2=O)c1 (configuration not stated)	IC50 [9]: 3.2 nM
0.39	0.038	Cc1cc(C)cc(-c2cnc3cc(Cl)c(-c4cccc(C(N)=O)c4)cc3c2OCC[C@H]2CCCCN2)c1	–
0.38	0.08	Cc1cc(C)cc(-c2cnc3cc(Cl)c(-c4ccc(O)cc4)cc3c2OCC[C@H]2CCCCN2)c1	–
13	0.1	Cc1cc(C)cc(-c2cnc3cc(Cl)c(-c4ccc(CO)cc4)cc3c2OCC[C@H]2CCCCN2)c1	–
–	–	Cc1cc(C)cc(-c2cnc3cc(Cl)c(-c4cnn(C)c4)cc3c2OCC[C@H]2CCCCN2)c1	clearance [24]: 14 mL/min/kg; half-life [25]: 3.7 h; Vd [26]: 3.1 L/kg; bioavailability [27]: 27%; fold change (FC) [6]: > 1000; fold change (FC) [7]: > 1000; fold change (FC) [8]: > 1000
8.3	0.13	Cc1cc(C)cc(-c2cnc3cc(Cl)c(-c4cccnc4)cc3c2OCC[C@H]2CCCCN2)c1	–
20	0.11	Cc1cc(C)cc(-c2cnc3cc(Cl)c(-c4ccncc4)cc3c2OCC[C@H]2CCCCN2)c1	–
11	0.13	OCc1cccc(-c2ccc3ncc(-c4cccc(CO)c4)c(OCC[C@H]4CCCCN4)c3c2)c1	–
1.1	0.037	Cc1cc(C)cc(-c2cnc3cc(Cl)c(-c4cccc(O)c4)cc3c2OCC[C@H]2CCCCN2)c1	–
34	0.6	Cc1cc(C)cc(-c2cnc3cc(Cl)c(-c4ccc(N)nc4)cc3c2OCC[C@H]2CCCCN2)c1	–
8.3	0.13	Cn1cc(-c2cc3c(OCC[C@H]4CCCCN4)c(-c4cccc(CO)c4)cnc3cc2Cl)cn1	–
4.7	0.12	Cc1cc(C)cc(-c2cnc3cc(Cl)c(-c4ccc(F)nc4)cc3c2OCC[C@H]2CCCCN2)c1	–
0.38	0.08	Cc1cc(C)cc(-c2cnc3cc(Cl)c(-c4cccc(C(N)=O)c4)cc3c2OCCCN)c1	–
